In the library only some 2.3% were active in any assay of this set; here they are far more common.
ARFGAP1 inh = inhibitors of rat ARFGAP1; inhibition, % at 16.5 µM; actives 0.26% (n = 360,000); Q62848; AID 651572; Arfgap1-stimulated ARF1 GTP hydrolysis, GDP FP detection;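 active = inhibition above a per-plate limit, mean inhibition of low control wells plus 3 SD, cut at about 25% in these data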
Target sequence (Q62848 1-136 limits assumed): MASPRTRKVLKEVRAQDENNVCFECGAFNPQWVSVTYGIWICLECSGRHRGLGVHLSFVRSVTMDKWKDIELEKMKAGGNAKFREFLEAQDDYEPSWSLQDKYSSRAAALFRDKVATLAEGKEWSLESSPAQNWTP
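Repeats: one replicate per compound; assay system: rat Arfgap1 catalytic domain, aa 1-136; times: enzyme reaction 120 min at 25 °C after 20 min preincubation; detection: FP of antibody-bound GDP Alexa 633 tracer, ex 620/em 688 nm; benchmarks: high control wells lacking Arfgap1, low control full reaction with DMSO; reagent: human ARF1(Δ1-17)-GTP substrate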
Calb FLC = affects C. albicans growth with fluconazole | AID 1979 | C. albicans CaCi-2 + fluconazole, Alamar Blue growth, 48 h | actives 0.57% (n = 300,000) | growth inhibition, % (no concentration beside the values);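 active = growth inhibition above about 58% in most replicates, limit read from the data, passing the limit was not always enough; inconclusive = exactly half the replicates above a set limit; inactive = most replicates below a set limit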;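 note: all wells also contain fluconazole at 8 µg/ml as a sub-toxic cotreatment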
ASAP1 GAP inh = blocks human ASAP1-stimulated Arf1 GTP hydrolysis. inhibition, % at 16.5 µM. GDP FP detection. actives 0.19% (n = 360,000). Q9ULH1; in the data active = inhibition above about 25%
SKKanGAS inh = inhibitors of SKKanGAS S. pyogenes growth in kanamycin (SK-promoter or general growth effect). BacTiter-Glo, 6 h. inhibition, % at 7.5 µM. actives 1.3% (n = 300,000). AID 1662;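 active = mean replicate score, as percent of positive control median, at least 50; inconclusive = mean below 50 but one replicate at or above 50; inactive = mean and every replicate below 50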;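 note: strain carries kanamycin resistance gene driven by streptokinase promoter and grows in 40 µg/ml kanamycin; loss of luminescence reflects streptokinase promoter inhibition or plain growth inhibition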
HGIII-sPLA2 inh = Blocks human group III sPLA2 activity | QFRET BODIPY PC-A2 liposome hydrolysis, fluorescence | inhibition, % at 12.2 µM | actives 0.56% (n = 370,000);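 active = inhibition above mean plus 3 SD of compounds lying within the high and low control bounds, cut at about 19% in these data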
Target sequence (Q9NZ20 whole entry, looked up): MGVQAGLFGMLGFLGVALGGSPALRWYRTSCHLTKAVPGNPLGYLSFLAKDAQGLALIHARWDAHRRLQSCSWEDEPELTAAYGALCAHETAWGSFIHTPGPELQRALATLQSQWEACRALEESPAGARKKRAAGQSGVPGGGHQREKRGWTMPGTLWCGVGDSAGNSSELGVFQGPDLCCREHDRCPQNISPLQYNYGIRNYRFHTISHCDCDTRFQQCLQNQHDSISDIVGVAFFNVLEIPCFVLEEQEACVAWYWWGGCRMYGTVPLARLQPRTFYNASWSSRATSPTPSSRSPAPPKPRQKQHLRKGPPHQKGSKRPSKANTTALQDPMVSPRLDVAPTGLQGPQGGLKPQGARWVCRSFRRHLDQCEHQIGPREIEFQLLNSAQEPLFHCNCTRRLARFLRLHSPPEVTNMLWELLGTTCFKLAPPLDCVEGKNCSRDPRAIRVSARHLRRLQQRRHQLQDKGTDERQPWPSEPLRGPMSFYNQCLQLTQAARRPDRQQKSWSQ
Of the large screens only hits and unclear results are named; the others gave an inactive call.

CCOc1ccc(-n2c(-c3ccc(Br)cc3)c[n+]3c2CCCCC3)cc1	Calb FLC 102.8
NC(=O)NC(=O)CSc1nc2sc(-c3ccccc3)cc2c(=O)n1-c1ccccc1	SKKanGAS inh 61.8
CNC(=O)Nc1cc(C(F)(F)F)cc(C(F)(F)F)c1	Calb FLC 86
NC[C@H](Cc1ccccc1)NCCCCC1CCCCC1	none (no result: Calb FLC, SKKanGAS inh)
CN1CCN(c2c(F)cc3c(=O)c(C(=O)O)cn4c3c2SCC4)CC1	none
CCOCCCNC(=O)c1ccc(N(C)S(=O)(=O)c2ccc(OC)cc2)cc1	Calb FLC 106.3 (no result: SKKanGAS inh)
Cc1ccc(NC(=O)CNCc2ccccc2Cl)cc1S(=O)(=O)N(C)C	none
CC(=O)Nc1ccc(NC(=O)CSc2ccc(C(F)(F)F)cc2[N+](=O)[O-])cc1	none
COC(=O)C1=C(C)N(Cc2ccc(Br)cc2)C(=S)NC1c1ccccc1 (centres undefined)	none (no result: Calb FLC, SKKanGAS inh)
CCc1c(-c2cccc(Br)c2)ncn1CCc1ccccc1OC	none (no result: Calb FLC, SKKanGAS inh)
COc1cc(/C=N/Nc2nc(Nc3ccc(C)cc3)nc(-n3nc(C)cc3C)n2)cc(OC)c1OC	SKKanGAS inh 74
CC1=CC(C)(C)n2c(O)c(N=N)c3c(C)c(C)cc1c32	SKKanGAS inh 67.7
O=C(N[C@@H](Cc1cccnc1)C(=O)N1CCC[C@H]1C(=O)NCCc1ccccc1Cl)c1ccco1	none (no result: Calb FLC, SKKanGAS inh)
O=C(c1[nH]c(C(F)(F)F)nc1-c1ccccc1)N1CCN(c2c(Cl)cncc2Cl)CC1	none (no result: Calb FLC, SKKanGAS inh)
Cc1ccc(C)c(NC(=O)c2cc(-c3ccc(Cl)cc3)nc3ccccc23)c1	none (no result: ARFGAP1 inh, Calb FLC, ASAP1 GAP inh, SKKanGAS inh)
CC1=C(C(=O)Nc2ccc([N+](=O)[O-])cc2)C(c2cccc(C(F)(F)F)c2)NC(=S)N1c1ccccc1 (centres undefined)	SKKanGAS inh 50
Cc1c(C(=O)Nc2nonc2-c2ccc(F)cc2)oc2ccc(F)cc12	SKKanGAS inh 57.1 (no result: Calb FLC)
COc1ccc2ccccc2c1/C=N\NC(=O)c1cccnc1	none
O=[N+]([O-])c1cccnc1N1CCCCC1	none
Cc1cccc(Cn2cnc3c(nnn3Cc3ccc(Cl)cc3)c2=O)c1	none
COc1ccc(OC)c(C2C=C(C34CC5CC(CC(C5)C3)C4)NC(=S)N2)c1 (centres undefined)	SKKanGAS inh 52.3
CCOc1ccc2nc(N=NC3=C(O)CC(C)(C)CC3=O)sc2c1	Calb FLC 89
C=C(C)Cn1c(C)cc(C)c(S(=O)(=O)c2ccc(C)cc2)c1=O	Calb FLC inconclusive
CCCCCCCCNS(=O)(=O)CC1NCc2cc(OC)ccc21 (centres undefined)	none (no result: ARFGAP1 inh, Calb FLC, ASAP1 GAP inh, SKKanGAS inh)
CCc1c(C)nc2cc(-c3ccc(OC)c(OC)c3)nn2c1N1CCC(C)CC1	Calb FLC inconclusive, SKKanGAS inh 57
CCC[C@@H](/C=C/C(=O)OC(C)(C)C)Sc1ccc(OC)cc1	none (no result: ARFGAP1 inh, Calb FLC, ASAP1 GAP inh, SKKanGAS inh)
CCOC(=O)c1ccc(NC2=CC(=O)C(=O)c3ccccc32)cc1	SKKanGAS inh 69.9
O=C(CSc1nc(-c2ccc(Cl)cc2)[nH]c(=O)n1)Nc1cccc(Cl)c1	SKKanGAS inh 59
CCOC(=O)[C@]12CCCC=C1N(CCCOC)C(=O)[C@@H]2CC(=O)NCc1ccc(C)o1	none (no result: ARFGAP1 inh, Calb FLC, ASAP1 GAP inh, SKKanGAS inh)
CC1=C/C(=C(\c2cc(C)c(O)c(Br)c2)c2ccccc2S(=O)(=O)O)C=C(Br)C1=O	ARFGAP1 inh 30.2
CCOc1ccc(Nc2nc(NCC3CCCO3)c3ccccc3n2)cc1 (centres undefined)	Calb FLC 98.9
COc1cccc(C(=O)N/N=C(/c2ccccc2)c2ccccn2)c1	SKKanGAS inh 56
CCCCS(=O)(=O)N1C2=NC(C(=O)OCC)=C(C(=O)OCC)C3N(Cc4ccc(Br)cc4)c4ccccc4[C@]23C[C@H]1C(=O)OC (some centres undefined)	none (no result: Calb FLC, SKKanGAS inh)
COc1ccc(N2C(=O)c3n[nH]c(C)c3C2c2cccc(C(F)(F)F)c2)cc1 (centres undefined)	none (no result: Calb FLC, SKKanGAS inh)
O=C(NNC(=S)NC(=O)c1ccco1)c1ccc(F)cc1	SKKanGAS inh 82.5
NC(=O)C1CCN(c2ncccc2[N+](=O)[O-])CC1	none
CC(=O)Nc1nc(NC(=O)/C=C/c2ccccc2)n(-c2ccccc2)n1	SKKanGAS inh 97
Cc1ccc(C2CC(c3cccs3)=NN2C(=O)c2ccc(Br)o2)cc1 (centres undefined)	SKKanGAS inh 88.5
CC(=O)c1cccc(NC(=O)C2Cc3c(-c4ccccc4Oc4ccccc4)ccnc3O2)c1 (centres undefined)	none (no result: Calb FLC, SKKanGAS inh)
O=C(CCc1nc(-c2ccccc2F)no1)NCCc1c[nH]c2ccccc12	none (no result: ARFGAP1 inh, Calb FLC, ASAP1 GAP inh, SKKanGAS inh)
CCCCCCCCCCn1c2c(c(=N)c3c1CCC3)CCC2	Calb FLC 107, SKKanGAS inh inconclusive
O=C(N/N=C\c1c(O)ccc2ccccc12)c1cncc(Br)c1	Calb FLC 82, SKKanGAS inh 106
Cn1c(N2CCOCC2)c(/C=N/OC(=O)c2ccc(F)cc2)c2ccccc21	Calb FLC 94
CC(C)n1cc(/C=C/c2cc[n+](C)cc2)c2ccccc21	Calb FLC 87
COCC(=O)Nc1nc2n(n1)C(c1ccc(Cl)cc1)CC(c1ccc(OC)cc1)N2 (centres undefined)	none
O=C(Nc1cccnc1)c1ccc(CSc2ccc(Cl)cc2)o1	none (no result: Calb FLC, SKKanGAS inh)
Clc1ccc2nc(-c3ccccn3)c(Nc3ccc4c(c3)OCO4)n2c1	SKKanGAS inh 92
O=C(N/N=C/c1cc(O)ccc1Br)c1cccnc1	SKKanGAS inh 111
CCCOC(=O)C(=O)NNc1ccccc1	none
Cc1ccc(/C=C/C(=O)c2ccccc(=O)c2O)cc1C	Calb FLC 99, SKKanGAS inh 97
CCOc1ccc(-n2c(C)nc3c(cnn3-c3ccc(Cl)cc3)c2=O)cc1	none
O=C(Cc1ccc(NC(=O)C2CCN(C(=O)CCc3ccccc3)CC2)cc1)Nc1cccc(C(=O)N2CCCC2)c1	none (no result: Calb FLC, SKKanGAS inh)
CNc1cc(C)c(C#N)c2nc3ccccc3n12	none
COc1ccc(S(=O)(=O)Nc2cc3c4c(oc3c3ccccc23)CC(C)(C)CC4=O)cc1	SKKanGAS inh 53
COc1ccc(-c2c(Cc3ccccc3)nc(NC(=O)c3ccccc3)n2Cc2ccc(OC)cc2OC)cc1	none (no result: ARFGAP1 inh, Calb FLC, ASAP1 GAP inh, SKKanGAS inh)
Cc1ccc(C(=O)NC(=S)Nc2ccc(-c3ccc(CO)o3)cc2)cc1	SKKanGAS inh 61
